These results are taken from article PMC6030940 (International Journal of Nanomedicine, 2018).

Entries after “also recorded” stand apart in the source; their conditions may differ.

One data set deals with Caco-2 monolayer. The following applies: previous study; cited from earlier work.
For data set [1], the system named is Pgp expression in kidney cancer cells. The conditions noted are these: 5 ng/mL, 72 h; cited from earlier work.
For data set [2], the target named is T1, Pgp (Homo sapiens, UniProt P08183). Nature of the data set: Cellular uptake of BBR in MDCK-MDR1 cells. It counts as cell-based. The following applies: BS20 8.1 µM, BBR 100 µM, 37°C, 90 min.
T1 sequence (P08183 whole entry): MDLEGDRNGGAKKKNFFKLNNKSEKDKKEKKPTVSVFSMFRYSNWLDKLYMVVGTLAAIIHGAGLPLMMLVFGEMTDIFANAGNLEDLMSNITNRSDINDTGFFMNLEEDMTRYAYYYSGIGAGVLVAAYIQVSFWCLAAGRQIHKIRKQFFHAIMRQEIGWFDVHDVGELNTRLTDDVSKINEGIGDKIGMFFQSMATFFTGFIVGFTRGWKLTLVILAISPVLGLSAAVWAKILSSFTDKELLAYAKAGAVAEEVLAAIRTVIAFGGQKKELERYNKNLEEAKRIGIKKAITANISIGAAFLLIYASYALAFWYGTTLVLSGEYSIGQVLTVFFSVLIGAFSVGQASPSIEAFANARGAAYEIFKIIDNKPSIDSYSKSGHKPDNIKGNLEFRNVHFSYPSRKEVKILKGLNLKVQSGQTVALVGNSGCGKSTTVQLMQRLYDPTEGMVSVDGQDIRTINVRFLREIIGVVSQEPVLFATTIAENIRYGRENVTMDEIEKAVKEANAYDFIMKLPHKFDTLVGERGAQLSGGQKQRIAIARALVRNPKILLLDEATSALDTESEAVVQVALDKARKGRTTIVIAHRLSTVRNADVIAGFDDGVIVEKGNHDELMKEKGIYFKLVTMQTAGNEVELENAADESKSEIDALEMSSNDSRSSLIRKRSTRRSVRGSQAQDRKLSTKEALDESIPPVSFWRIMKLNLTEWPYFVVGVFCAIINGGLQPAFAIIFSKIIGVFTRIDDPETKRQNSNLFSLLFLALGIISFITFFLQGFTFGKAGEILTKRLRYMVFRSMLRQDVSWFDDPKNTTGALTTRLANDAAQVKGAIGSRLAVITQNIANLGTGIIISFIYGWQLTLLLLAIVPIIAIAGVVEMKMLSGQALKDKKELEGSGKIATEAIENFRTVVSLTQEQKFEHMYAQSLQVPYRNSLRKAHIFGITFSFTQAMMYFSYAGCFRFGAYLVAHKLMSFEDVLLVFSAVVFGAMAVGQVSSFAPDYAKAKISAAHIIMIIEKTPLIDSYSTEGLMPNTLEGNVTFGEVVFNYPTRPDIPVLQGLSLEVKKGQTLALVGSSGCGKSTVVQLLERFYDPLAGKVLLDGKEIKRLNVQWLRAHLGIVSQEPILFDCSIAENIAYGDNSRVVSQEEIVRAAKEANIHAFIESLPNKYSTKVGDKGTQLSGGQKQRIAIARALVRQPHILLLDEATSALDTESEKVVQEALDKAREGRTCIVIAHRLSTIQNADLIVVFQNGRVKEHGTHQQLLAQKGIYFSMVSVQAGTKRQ
In data set [3] the target is T1, Pgp. In words: Cellular uptake of Rhodamine123 by MDCK-MDR1 cells. Type of data set: cell-based. The following applies: 37°C, 90 min, Figure 2.
The test system of data set [4] is Pgp protein expression in MDCK-MDR1 cells. In words: Cellular Pgp protein expression, Western blotting. Type of data set: cell-based. The conditions noted are these: BS20 5 or 10 µM, 3 h and 24 h.
Data set [5] concerns Pgp mRNA expression in MDCK-MDR1 cells. Nature of the data set: Pgp mRNA expression, real-time quantitative PCR. Type of data set: cell-based. The following applies: normalized to GAPDH. The essentials: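 MDCK-MDR1 cells (DMEM, 10% FBS, 37°C, 5% CO2) were exposed to the test surfactant for 3 or 24 h. Total RNA was kit-extracted and reverse-transcribed with gDNA eraser. qPCR ran 95°C 30 s, then 40 cycles of 95°C 5 s and 60°C 30 s, followed by melt-curve analysis. Pgp expression was normalised to GAPDH by the 2−ΔΔCq method.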

In data set [6] the test system is intracellular ATP in MDCK-MDR1 cells. In words: Intracellular ATP level, ATPlite luminescence assay. It counts as cell-based, canine. The conditions noted are these: BS20 5 or 10 µM. The essentials: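 MDCK-MDR1 cells were seeded at 1 × 10^4 cells/well, left to adhere overnight, then exposed to the test surfactant at 5 or 10 μM for 3 or 24 h. Cells were lysed by three freeze-thaw cycles in lysis reagent. Substrate reagent was added and plates rocked 10 min at room temperature. ATPlite luminescence was read on a plate reader.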

Data set [7] can be described thus: Morphology and size by scanning electron microscopy. It counts as physicochemical. The conditions noted are these: SEM images. The essentials: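 Samples were fixed on SEM stubs with double-sided adhesive tape and coated with Au. They were imaged by scanning electron microscopy at 15 kV acceleration voltage.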
For data set [8] the following is noted: no reference given; cited from earlier work.
In another data set the target is human Pgp membrane (Homo sapiens, UniProt P08183). Nature of the data set: Pgp ATPase activity, Pgp-Glo assay system. The following applies: 37°C, 120 min.
Chain of human Pgp membrane (P08183 whole entry): as above
The conditions of data set [9]: has been reported; cited from earlier work.
Another data set concerns MDCK-MDR1 cell monolayer. Nature of the data set: Bidirectional transport across MDCK-MDR1 cell monolayer. The conditions noted are these: BBR in the presence of 10 µM verapamil.
For another data set, the system named is P-gp (MDR1). The data set is described as above. The conditions noted are these: dog, MDCK-MDR1, pH 7.4.
Data set [10] concerns Pgp. The data set is described as above. The conditions noted are these: dog, MDCK-MDR1, pH 7.4.
For the next data set, the system named is Pgp mRNA in T84 cells. The following applies: 10 µM, 72 h; cited from earlier work.

On to “polyoxyethylene (23) lauryl ether [Brij-35]”, for which, in the data set with Caco-2 monolayer, the “permeation of bis(12)-hupyridone through Caco-2 monolayer” value is given as “significantly increase the permeation”.
Consider `C/C=C1\NC(=O)[C@H]2CSSCC/C=C/[C@H](CC(=O)N[C@H](C(C)C)C(=O)N2)OC(=O)[C@H](C(C)C)NC1=O` [depsipeptide], for which the “increased expression levels of Pgp” value in data set [1] is on record as 6.3 fold.
In the case of “polyoxyethylene (20) stearyl ether [BS20]”, on Pgp [2], the “increase of cellular uptake of BBR vs BBR group” value is 4.1 fold. For the same molecule, on Pgp [3], the “effect on intracellular accumulation of Rho123” value is reported as “presented the most potency on increasing the intracellular accumulation of Rho123”. The Pgp protein expression result in data set [4] was “no significant changes in Pgp protein expression”. Also, the “Pgp mRNA expression” value in data set [5] (BS20 5 µM, 3 h) is on record as 0.9 fold; in data set [5] (BS20 5 µM, 24 h) it was 2.3 fold; in data set [5] (BS20 10 µM, 3 h), 1.4 fold; in data set [5] (BS20 10 µM, 24 h), 3.8 fold. In addition, the figures for the “activity of intracellular ATP” value in [6] (3 h) and in data set [6] (24 h) were “dose-dependently inhibited; also recorded: inhibited the activity of intracellular ATP” and “reversed to normal level”, respectively. Besides, the “size by SEM” value in [7] is more than 5 µm. For the same molecule, the critical micelle concentration in data set [8] was 0.006 mM. The “stimulation of Pgp-ATPase activity vs normal control (basal level)” value at human Pgp membrane (BS20 5 µM) turned out to be 3.5 fold; at human Pgp membrane (BS20 10 µM), 4.5 fold.
Turning to `COc1ccc2cc3[n+](cc2c1OC)CCc1cc2c(cc1-3)OCO2` [BBR, Berberine], the “size by SEM” value in data set [7] is listed as 1–2 µm. Moreover, the oral bioavailability in data set [9] was less than 1%. In addition, in the data set on MDCK-MDR1 cell monolayer, the “absorptive quotient (AQ)” value worked out at 0.344 and the “secretory quotient (SQ)” value came to 1.16. The efflux ratio at 120 min, 10 µM with P-gp (MDR1) came out at 7.12. In the data set on Pgp [10], this molecule registered a Papp A→B at 120 min, 10 µM of 0.4 ± 0.01 ×10⁻⁶ cm/s and a basolateral-to-apical permeability (Papp B→A) at 120 min, 10 µM of 2.85 ± 0.04 ×10⁻⁶ cm/s.
Regarding `C=C[C@H]1C[N@@]2CC[C@H]1C[C@@H]2[C@@H](O)c1ccnc2ccc(OC)cc12` [quinidine], the “increase of mRNA levels of Pgp” value with Pgp mRNA in T84 cells was 3.8 fold.
Consider `CC(C)CN(C[C@@H](O)[C@H](Cc1ccccc1)NC(=O)O[C@H]1CCOC1)S(=O)(=O)c1ccc(N)cc1` [amprenavir], for which the “increase of mRNA levels of Pgp” value in the data set with Pgp mRNA in T84 cells was 5.1 fold.
As to “D-α-Tocopherol polyethylene glycol 1000 succinate [TPGS]”, at Pgp [3], the “effect on intracellular accumulation of Rho123” value is recorded as “most powerful nonionic surfactant with the function of Pgp inhibition”. The critical micelle concentration in data set [8] was 0.02 mM.
